Data: ChEMBL document CHEMBL1122520, “Potential antitumor agents. 43. Synthesis and biological activity of dibasic 9-aminoacridine-4-carboxamides, a new class of antitumor agent” (J Med Chem, 1984)
Each block holds one molecule with its values, some of them ahead of it.

Legend:
[1] = Lipophilicity (Rm) (RP-TLC); assay type: physicochemical
[2] = Logarithmic association constant determined by ethidium displacement from DNA co-polymers (adenine & thymine)
Summary of the method: (§1)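 Binding constants derived from ethidium displacement from synthetic DNA copolymers, assuming competitive binding.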

[3] = Logarithmic association constant determined by ethidium displacement from DNA co-polymers (G + C); summary of the method: as §1
[4] = pKa value for the side-chain cationic center; assay type: physicochemical
[5] = tested on: HCT-8; assay: Concentration required for 50% reduction of counted HCT-8 cells upon exposure for a period of 70h; assay type: functional; conditions: Homo sapiens, HCT-8, 70 h; read-out: ID50 (the source's name)
Summary of the method: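 HCT-8 human colon adenocarcinoma cells grown in Alpha MEM with glutamine for 2 days before drug addition. Drug exposure for 70 h per table footnote, with 4-day incubation stated in methods. Trypsinized cells counted electronically. ID50 = nM concentration reducing counted cells to 50% of controls.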

[6] = tested on: L1210; assay: Concentration required for 50% reduction of counted L1210 cells upon exposure for a period of 70h; assay type: functional; conditions: Mus musculus, L1210, 70 h; read-out: ID50 (the source's name)
Summary of the method: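 L1210 leukemia cells cultured with drug for 70 h, then counted. ID50 taken as the nanomolar concentration reducing cell count to 50% of untreated controls.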

[7] = organism: Mus musculus; assay: Percentage increase in lifespan of treated animals over that of animals injected with tumor (10e6 P388 leukemia cells), at the optimal dose of 5.9 mg/(kg day); assay type: functional
[8] = organism: Mus musculus; assay: Percentage increase in lifespan of treated animals over that of animals injected with tumor (10e6 P388 leukemia cells), at the optimal dose of 250 mg/(kg day); g=No activity (ILS < 20%)
[9] = organism: Mus musculus; assay: Percentage increase in lifespan of treated animals over that of animals injected with tumor (10e6 P388 leukemia cells), at the optimal dose of 13.3 mg/(kg day); assay type: functional
[10] = organism: Mus musculus; assay: Percentage increase in lifespan of treated animals over that of animals injected with tumor (10e6 P388 leukemia cells), at the optimal dose of 2.6 mg/(kg day); assay type: functional
[11] = organism: Mus musculus; assay: Percentage increase in lifespan of treated animals over that of animals injected with tumor (10e6 P388 leukemia cells), at the optimal dose of 30 mg/(kg day); g=No activity (ILS < 20%); assay type: functional, organism-based
[12] = organism: Mus musculus; assay: Percentage increase in lifespan of treated animals over that of animals injected with tumor (10e6 P388 leukemia cells), at the optimal dose of 20 mg/(kg day); assay type: functional
[13] = organism: Mus musculus; assay: Number of mice survived indefinitely out a group of 6; assay type: functional
[14] = tested on: Mus musculus; assay: Percentage increase in lifespan of treated animals over that of animals injected with tumor (10e6 P388 leukemia cells), at the optimal dose of 50 mg/kg day); g=No activity (ILS < 20%); assay type: functional, organism-based; design: dose 50 mg/kg
[15] = organism: Mus musculus; assay: Percentage increase in lifespan of treated animals over that of animals injected with tumor (10e6 P388 leukemia cells), at the optimal dose of 30 mg/(kg day); assay type: functional
[16] = organism: Mus musculus; assay: Percentage increase in lifespan of treated animals over that of animals injected with tumor (10e6 P388 leukemia cells), at the optimal dose of 8.9 mg/(kg day); g=No activity (ILS < 20%); assay type: functional, organism-based
[17] = organism: Mus musculus; assay: Percentage increase in lifespan of treated animals over that of animals injected with tumor (10e6 P388 leukemia cells), at the optimal dose of 40 mg/(kg day); g=No activity (ILS < 20%); assay type: functional, organism-based
[18] = organism: Mus musculus; assay: Percentage increase in lifespan of treated animals over that of animals injected with tumor (10e6 P388 leukemia cells), at the optimal dose of 8.9 mg/(kg day); assay type: functional

- Rm [1]: -1
- Log K [2]: 7.08
- Log K [3]: 7.55
- pKa [4]: 8.6
- IC50 [5]: > 5000 nM
- IC50 [6]: > 2000 nM
Compound: CN(C)CCNC(=O)c1ccc2nc3ccccc3c(N)c2c1
- ILS [8]: No activity (ILS <20%)

- Rm [1]: -1
- Log K [2]: 7.29
- Log K [3]: 7.58
- pKa [4]: 6.7
- IC50 [5]: 2000 nM
- IC50 [6]: 1020 nM
Compound: Nc1c2ccccc2nc2c(C(=O)NCCN3CCOCC3)cccc12
- ILS [11]: No activity (ILS <20%)

- Rm [1]: -0.58
- Log K [2]: 7.41
- Log K [3]: 7.4
- IC50 [5]: 1750 nM
- IC50 [6]: 1540 nM
Compound: CN(C)CCCCCCNC(=O)c1cccc2c(N)c3ccccc3nc12

- Rm [1]: -0.73
- Log K [2]: 7.45
- Log K [3]: 7.45
- IC50 [5]: 1800 nM
- IC50 [6]: 1370 nM
Compound: CN(C)CCCCCNC(=O)c1cccc2c(N)c3ccccc3nc12

- Rm [1]: -0.93
- Log K [2]: 7.51
- Log K [3]: 7.6
- IC50 [5]: 520 nM
- IC50 [6]: 157 nM
Compound: CN(C)CCCNC(=O)c1cccc2c(N)c3ccccc3nc12
- ILS [14]: No activity (ILS <20%)

- Rm [1]: -0.89
- Log K [2]: 7.49
- Log K [3]: 7.43
- IC50 [5]: 1000 nM
- IC50 [6]: 430 nM
Compound: CN(C)CCCCNC(=O)c1cccc2c(N)c3ccccc3nc12

- Rm [1]: -1.72
- Log K [2]: 7.83
- Log K [3]: 8.2
- IC50 [5]: 1300 nM
- IC50 [6]: 460 nM
Compound: CN(C)CCNC(=O)c1cccc2c(NCCN(C)C)c3ccccc3nc12
- ILS [16]: No activity (ILS <20%)

- Rm [1]: -0.57
- Log K [2]: 6.94
- Log K [3]: 7.03
- pKa [4]: 5.9
- IC50 [5]: 3200 nM
- IC50 [6]: 1900 nM
Compound: Nc1c2ccccc2nc2c(C(=O)NCCc3ccccn3)cccc12
- ILS [17]: No activity (ILS <20%)

- Rm [1]: -0.44
- Log K [2]: 7.43
- Log K [3]: 7.3
- IC50 [5]: 2000 nM
- IC50 [6]: 1180 nM
Compound: CN(C)CCCCCCCNC(=O)c1cccc2c(N)c3ccccc3nc12

- Rm [1]: -1.19
- Log K [2]: 6.82
- Log K [3]: 7.61
- IC50 [5]: 540 nM
- IC50 [6]: 484 nM
Compound: CN(C)CCNC(=O)c1cccc2c(NCCO)c3ccccc3nc12
- ILS [16]: No activity (ILS <20%)

- Rm [1]: -1.29
- Log K [2]: 6.58
- Log K [3]: 6.45
- IC50 [5]: > 1500 nM
- IC50 [6]: > 2000 nM
Compound: CN1CCN(C(=O)c2cccc3c(N)c4ccccc4nc23)CC1

- Rm [1]: -1.06
- Log K [2]: 7.18
- Log K [3]: 7.66
- IC50 [5]: > 5000 nM
- IC50 [6]: > 2000 nM
Compound: CN(C)CCNC(=O)c1ccc2c(N)c3ccccc3nc2c1

- Rm [1]: -1.11
- Log K [2]: 7.17
- Log K [3]: 7.65
- IC50 [5]: 125 nM
- IC50 [6]: 15 nM
Compound: CNc1c2ccccc2nc2c(C(=O)NCCN(C)C)cccc12

Second part, the molecule before the results:

Compound: CCN(CC)CCNC(=O)c1cccc2c(N)c3ccccc3nc12
- Rm [1]: -0.67
- Log K [2]: 7.26
- Log K [3]: 7.59
- pKa [4]: 9.2
- IC50 [5]: 83 nM
- IC50 [6]: 5.5 nM
- ILS [7]: 70%

Compound: COCCNc1c2ccccc2nc2c(C(=O)NCCN(C)C)cccc12
- Rm [1]: -0.76
- Log K [2]: 6.73
- Log K [3]: 7.35
- IC50 [5]: 400 nM
- IC50 [6]: 85 nM
- ILS [9]: 47%

Compound: Nc1c2ccccc2nc2c(C(=O)NCCN3CCCCC3)cccc12
- Rm [1]: -0.7
- Log K [2]: 7.12
- Log K [3]: 7.1
- pKa [4]: 8.9
- IC50 [5]: 380 nM
- IC50 [6]: 102 nM
- ILS [10]: 33%

Compound: NCCNC(=O)c1cccc2c(N)c3ccccc3nc12
- Rm [1]: -1.18
- Log K [2]: 7.36
- Log K [3]: 7.67
- pKa [4]: 9.1
- IC50 [5]: 1500 nM
- IC50 [6]: 414 nM
- ILS [12]: 71%

Compound: CN(C)CCNC(=O)c1cccc2c(N)c3ccccc3nc12
- Rm [1]: -1.11
- IC50 [5]: 55 nM
- Survivors [13]: 1

Compound: CCCCCCNc1c2ccccc2nc2c(C(=O)NCCN(C)C)cccc12
- Rm [1]: -0.04
- Log K [2]: 7
- Log K [3]: 7.79
- IC50 [5]: 210 nM
- IC50 [6]: 65 nM
- ILS [15]: 88%

Compound: CCCNc1c2ccccc2nc2c(C(=O)NCCN(C)C)cccc12
- Rm [1]: -0.57
- Log K [2]: 7.23
- Log K [3]: 7.79
- IC50 [5]: 203 nM
- IC50 [6]: 46 nM
- ILS [9]: 64%

Compound: CCCCCNc1c2ccccc2nc2c(C(=O)NCCN(C)C)cccc12
- Rm [1]: -0.23
- Log K [2]: 6.91
- Log K [3]: 7.58
- IC50 [5]: 160 nM
- IC50 [6]: 43 nM
- ILS [9]: 64%

Compound: CCNc1c2ccccc2nc2c(C(=O)NCCN(C)C)cccc12
- Rm [1]: -0.88
- Log K [2]: 7.14
- Log K [3]: 7.69
- IC50 [5]: 188 nM
- IC50 [6]: 94 nM
- ILS [18]: 30%

Compound: CCCCNc1c2ccccc2nc2c(C(=O)NCCN(C)C)cccc12
- Rm [1]: -0.34
- Log K [2]: 7.1
- Log K [3]: 7.69
- IC50 [5]: 150 nM
- IC50 [6]: 41 nM
- ILS [12]: 70%

Compound: Nc1c2ccccc2nc2c(C(=O)NCCNCCO)cccc12
- Rm [1]: -1.06
- Log K [2]: 7.34
- Log K [3]: 7.73
- pKa [4]: 8.5
- IC50 [5]: 1600 nM
- IC50 [6]: 77 nM
- ILS [12]: 73%
